In ChEMBL document CHEMBL4130549, “Synthesis and bioactivities study of new antibacterial peptide mimics: The dialkyl cationic amphiphiles” (Eur J Med Chem, 2018):
The source made the active and inactive calls. The calls are words filed in the database; no cut-off is given here.

What was measured:
[1] = test system: Enterococcus faecalis; assay: Antibacterial activity against Enterococcus faecalis after 16 to 20 hrs by broth microdilution method; assay type: functional
In short: (§1)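 Broth microdilution per CLSI in cation-adjusted Mueller-Hinton broth; 4-6 h cultures (~10⁸ CFU/mL) diluted to ~10⁶ CFU/mL and mixed 1:1 with twofold dilutions of water-dissolved compound (256 to 0.5 µg/mL). Incubated 16-20 h at 37 °C; MIC read visually. Each concentration run in duplicate, whole experiment repeated at least twice. MRSA, KPC and NDM-1 strains were clinical isolates.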

[2] = test system: Klebsiella pneumoniae; assay: Antibacterial activity against carbapenemase-producing Klebsiella pneumoniae isolate K9 after 16 to 20 hrs by broth microdilution method; assay type: functional; in short: as §1
[3] = test system: Klebsiella pneumoniae; assay: Antibacterial activity against carbapenemase-producing Klebsiella pneumoniae isolate K1 after 16 to 20 hrs by broth microdilution method; assay type: functional; in short: as §1
[4] = test system: Staphylococcus aureus; assay: Induction of cytoplasmic membrane depolarization in Staphylococcus aureus ATCC 29213 at 20 ug/ml measured every 2 mins for 12 mins by diSC35 staining based fluorescence assay; assay type: functional, organism-based
In short: (§2)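 Mid-log cells (4–6 h) pelleted, washed and resuspended (~10^8 CFU/mL) in PBS for S. aureus, or in 5 mM HEPES, 5 mM glucose and 100 mM KCl (1:1:1) for E. coli. Preloaded with diSC35 (10 µM, 50 µL), 30 min for S. aureus and 40 min plus EDTA (200 µM, 50 µL) for E. coli. Baseline read 8 min (ex 622/em 670 nm), then compound added to 20 µg/mL final and read every 2 min for 12 min. Water control.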

[5] = test system: Staphylococcus aureus; assay: Antibacterial activity against methicillin-resistant Staphylococcus aureus after 16 to 20 hrs by broth microdilution method; assay type: functional
In short: (§3)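 CLSI broth microdilution in cation-adjusted Mueller-Hinton broth. A 4-6 h culture was diluted to about 10⁶ CFU/mL and mixed 1:1 with twofold compound dilutions (256–0.5 µg/mL before mixing) prepared from aqueous stocks. Plates were incubated at 37 °C for 16-20 h. Each concentration was tested in duplicate, and the experiment was repeated at least twice.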

[6] = test system: Staphylococcus aureus; assay: Antibacterial activity against methicillin-resistant Staphylococcus aureus isolate M7 after 16 to 20 hrs by broth microdilution method; assay type: functional; in short: as §3
[7] = test system: Staphylococcus aureus; assay: Antibacterial activity against methicillin-resistant Staphylococcus aureus isolate M10 after 16 to 20 hrs by broth microdilution method; assay type: functional; in short: as §3
[8] = test system: Escherichia coli; assay: Antibacterial activity against Escherichia coli ATCC 25922 after 16 to 20 hrs by broth microdilution method; assay type: functional; in short: as §1
[9] = test system: Escherichia coli; assay: Induction of cytoplasmic membrane depolarization in Escherichia coli ATCC 25922 at 20 ug/ml measured every 2 mins for 12 mins by diSC35 staining based fluorescence assay; assay type: functional, organism-based; in short: as §2
[10] = test system: Escherichia coli; assay: Induction of inner membrane permeabilization in Escherichia coli ATCC 25922 at 20 ug/ml measured every 2 mins for 12 mins by propidium iodide staining based fluorescence assay; assay type: functional, organism-based
In short: (§4)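 Mid-log cells (~10^8 CFU/mL) pre-incubated with propidium iodide (10 µM, 50 µL), 30 min for S. aureus and 40 min for E. coli. Fluorescence (ex 535/em 617 nm) read for 8 min, then compound added to 20 µg/mL final and monitored every 2 min for 12 min. Water-treated control.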

[11] = test system: Staphylococcus aureus; assay: Antibacterial activity against methicillin-resistant Staphylococcus aureus isolate M1 after 16 to 20 hrs by broth microdilution method; assay type: functional; in short: as §3
[12] = test system: Klebsiella pneumoniae; assay: Antibacterial activity against carbapenemase-producing Klebsiella pneumoniae isolate K10 after 16 to 20 hrs by broth microdilution method; assay type: functional; in short: as §1
[13] = test system: Klebsiella pneumoniae; assay: Antibacterial activity against carbapenemase-producing Klebsiella pneumoniae isolate K2 after 16 to 20 hrs by broth microdilution method; assay type: functional; in short: as §1
[14] = test system: Klebsiella pneumoniae; assay: Antibacterial activity against carbapenemase-producing Klebsiella pneumoniae isolate K8 after 16 to 20 hrs by broth microdilution method; assay type: functional; in short: as §1
[15] = test system: Staphylococcus aureus; assay: Antibacterial activity against methicillin-resistant Staphylococcus aureus isolate M2 after 16 to 20 hrs by broth microdilution method; assay type: functional; in short: as §3
[16] = test system: Staphylococcus aureus; assay: Antibacterial activity against methicillin-resistant Staphylococcus aureus isolate M9 after 16 to 20 hrs by broth microdilution method; assay type: functional; in short: as §3
[17] = test system: Staphylococcus aureus; assay: Antibacterial activity against methicillin-resistant Staphylococcus aureus isolate M4 after 16 to 20 hrs by broth microdilution method; assay type: functional; in short: as §3
[18] = test system: Enterobacteriaceae; assay: Antibacterial activity against NDM-1-producing Enterobacteriaceae isolate N8 after 16 to 20 hrs by broth microdilution method; assay type: functional; in short: as §1
[19] = test system: Enterobacteriaceae; assay: Antibacterial activity against NDM-1-producing Enterobacteriaceae isolate N4 after 16 to 20 hrs by broth microdilution method; assay type: functional; in short: as §1
[20] = test system: Enterobacteriaceae; assay: Antibacterial activity against NDM-1-producing Enterobacteriaceae isolate N9 after 16 to 20 hrs by broth microdilution method; assay type: functional; in short: as §1
[21] = test system: Staphylococcus aureus; assay: Antibacterial activity against methicillin-resistant Staphylococcus aureus isolate M8 after 16 to 20 hrs by broth microdilution method; assay type: functional; in short: as §3
[22] = test system: Enterobacteriaceae; assay: Antibacterial activity against NDM-1-producing Enterobacteriaceae isolate N2 after 16 to 20 hrs by broth microdilution method; assay type: functional; in short: as §1
[23] = test system: Enterobacteriaceae; assay: Antibacterial activity against NDM-1-producing Enterobacteriaceae isolate N3 after 16 to 20 hrs by broth microdilution method; assay type: functional; in short: as §1
[24] = test system: Enterobacteriaceae; assay: Antibacterial activity against NDM-1-producing Enterobacteriaceae isolate N5 after 16 to 20 hrs by broth microdilution method; assay type: functional; in short: as §1
[25] = test system: Klebsiella pneumoniae; assay: Antibacterial activity against carbapenemase-producing Klebsiella pneumoniae isolate K6 after 16 to 20 hrs by broth microdilution method; assay type: functional; in short: as §1
[26] = test system: Staphylococcus aureus; assay: Antibacterial activity against methicillin-resistant Staphylococcus aureus isolate M3 after 16 to 20 hrs by broth microdilution method; assay type: functional; in short: as §3
[27] = test system: Staphylococcus aureus; assay: Induction of inner membrane permeabilization in Staphylococcus aureus ATCC 29213 at 20 ug/ml measured every 2 mins for 12 mins by propidium iodide staining based fluorescence assay; assay type: functional, organism-based; in short: as §4
[28] = test system: Enterobacteriaceae; assay: Antibacterial activity against NDM-1-producing Enterobacteriaceae isolate N7 after 16 to 20 hrs by broth microdilution method; assay type: functional; in short: as §1
[29] = test system: Enterobacteriaceae; assay: Antibacterial activity against NDM-1-producing Enterobacteriaceae isolate N6 after 16 to 20 hrs by broth microdilution method; assay type: functional; in short: as §1
[30] = test system: Klebsiella pneumoniae; assay: Antibacterial activity against carbapenemase-producing Klebsiella pneumoniae isolate K3 after 16 to 20 hrs by broth microdilution method; assay type: functional; in short: as §1
[31] = test system: Staphylococcus aureus; assay: Antibacterial activity against methicillin-resistant Staphylococcus aureus isolate M6 after 16 to 20 hrs by broth microdilution method; assay type: functional; in short: as §3
[32] = test system: Klebsiella pneumoniae; assay: Antibacterial activity against carbapenemase-producing Klebsiella pneumoniae isolate K7 after 16 to 20 hrs by broth microdilution method; assay type: functional; in short: as §1
[33] = Hemolytic activity in sheep RBC after 1 hr; assay type: ADME, cell-based, Ovis aries, Erythrocyte; conditions: sheep red blood cells (erythrocytes)
In short: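 Sheep RBCs suspended at 5% in PBS; 150 µL added to 50 µL compound dilutions (5120 to 10 µg/mL series). Incubated 1 h at 37 °C, then centrifuged; supernatant absorbance read at 540 nm. Lysis (%) = (A−A0)/(Atotal−A0)×100, with untreated 5% RBC as A0 and 0.1% Triton X-100 as total.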

[34] = test system: Escherichia coli; assay: Induction of outer membrane permeabilization in Escherichia coli ATCC 25922 at 20 ug/ml measured every 2 mins for 12 mins by NPN staining based fluorescence assay; assay type: functional, organism-based
In short: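 Mid-log E. coli (~10^8 CFU/mL) in black plates pre-incubated about 40 min with NPN (10 µM, 50 µL). Baseline read 8 min (ex 350/em 420 nm), then compound added to 20 µg/mL final and fluorescence followed every 2 min for 12 min. Water-treated control.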

[35] = test system: Enterobacteriaceae; assay: Antibacterial activity against NDM-1-producing Enterobacteriaceae isolate N10 after 16 to 20 hrs by broth microdilution method; assay type: functional; in short: as §1
[36] = test system: Enterobacteriaceae; assay: Antibacterial activity against NDM-1-producing Enterobacteriaceae isolate N1 after 16 to 20 hrs by broth microdilution method; assay type: functional; in short: as §1
[37] = test system: Staphylococcus aureus; assay: Antibacterial activity against Staphylococcus aureus ATCC 29213 after 16 to 20 hrs by broth microdilution method; assay type: functional; in short: as §3
[38] = test system: Salmonella enterica; assay: Antibacterial activity against Salmonella enterica after 16 to 20 hrs by broth microdilution method; assay type: functional; in short: as §1
[39] = test system: Klebsiella pneumoniae; assay: Antibacterial activity against carbapenemase-producing Klebsiella pneumoniae isolate K4 after 16 to 20 hrs by broth microdilution method; assay type: functional; in short: as §1
[40] = test system: Klebsiella pneumoniae; assay: Antibacterial activity against carbapenemase-producing Klebsiella pneumoniae isolate K5 after 16 to 20 hrs by broth microdilution method; assay type: functional; in short: as §1
[41] = test system: Klebsiella pneumoniae; assay: Antibacterial activity against carbapenemase-producing Klebsiella pneumoniae after 16 to 20 hrs by broth microdilution method; assay type: functional; in short: as §1
[42] = test system: Staphylococcus aureus; assay: Antibacterial activity against methicillin-resistant Staphylococcus aureus isolate M5 after 16 to 20 hrs by broth microdilution method; assay type: functional; in short: as §3
[43] = test system: Enterobacteriaceae; assay: Antibacterial activity against NDM-1-producing Enterobacteriaceae after 16 to 20 hrs by broth microdilution method; assay type: functional; in short: as §1

## CCCCCCCCN(CCCCCCCC)C(=O)[C@H](N)CO.Cl
[1]
  MIC: 4 µg/mL
[2]
  MIC: 32 µg/mL
[3]
  MIC: 32 µg/mL
[4]
  Activity: Active
[5]
  MIC: 4 µg/mL
[6]
  MIC: 4 µg/mL
[7]
  MIC: 4 µg/mL
[8]
  MIC: 8 µg/mL
[9]
  Activity: Active
[10]
  Activity: Active
[11]
  MIC: 4 µg/mL
[12]
  MIC: 32 µg/mL
[13]
  MIC: 32 µg/mL
[14]
  MIC: 32 µg/mL
[15]
  MIC: 4 µg/mL
[16]
  MIC: 4 µg/mL
[17]
  MIC: 4 µg/mL
[18]
  MIC: 32 µg/mL
[19]
  MIC: 16 µg/mL
[20]
  MIC: 16 µg/mL
[21]
  MIC: 4 µg/mL
[22]
  MIC: 16 µg/mL
[23]
  MIC: 16 µg/mL
[24]
  MIC: 16 µg/mL
[25]
  MIC: 32 µg/mL
[26]
  MIC: 4 µg/mL
[27]
  Activity: Active
[28]
  MIC: 32 µg/mL
[29]
  MIC: 16 µg/mL
[30]
  MIC: 32 µg/mL
[31]
  MIC: 4 µg/mL
[32]
  MIC: 32 µg/mL
[33]
  HC50 at 1 h: 367 µg/mL
[34]
  Activity: Active
[35]
  MIC: 16 µg/mL
[36]
  MIC: 32 µg/mL
[37]
  MIC: 4 µg/mL
[38]
  MIC: 8 µg/mL
[39]
  MIC: 32 µg/mL
[40]
  MIC: 32 µg/mL
[41]
  MIC: 32 µg/mL
[42]
  MIC: 4 µg/mL
[43]
  MIC: 16 µg/mL

## CCCCCCCCN(CCCCCCCC)C(=O)[C@H](C)N.Cl
[1]
  MIC: 8 µg/mL
[2]
  MIC: 16 µg/mL
[3]
  MIC: 16 µg/mL
[4]
  Activity: Active
[5]
  MIC: 4 µg/mL
[6]
  MIC: 4 µg/mL
[7]
  MIC: 4 µg/mL
[8]
  MIC: 4 µg/mL
[9]
  Activity: Active
[10]
  Activity: Active
[11]
  MIC: 4 µg/mL
[12]
  MIC: 16 µg/mL
[13]
  MIC: 16 µg/mL
[14]
  MIC: 16 µg/mL
[15]
  MIC: 4 µg/mL
[16]
  MIC: 4 µg/mL
[17]
  MIC: 4 µg/mL
[18]
  MIC: 64 µg/mL
[19]
  MIC: 64 µg/mL
[20]
  MIC: 64 µg/mL
[21]
  MIC: 4 µg/mL
[22]
  MIC: 64 µg/mL
[23]
  MIC: 64 µg/mL
[24]
  MIC: 64 µg/mL
[25]
  MIC: 32 µg/mL
[26]
  MIC: 4 µg/mL
[27]
  Activity: Active
[28]
  MIC: 64 µg/mL
[29]
  MIC: 64 µg/mL
[30]
  MIC: 16 µg/mL
[31]
  MIC: 4 µg/mL
[32]
  MIC: 32 µg/mL
[33]
  HC50 at 1 h: 306 µg/mL
[34]
  Activity: Active
[35]
  MIC: 64 µg/mL
[36]
  MIC: 64 µg/mL
[37]
  MIC: 4 µg/mL
[38]
  MIC: 32 µg/mL
[39]
  MIC: 32 µg/mL
[40]
  MIC: 32 µg/mL
[41]
  MIC: 16 µg/mL
[42]
  MIC: 4 µg/mL
[43]
  MIC: 64 µg/mL
